Sampled rows, rich in hits. Any-hit rate of the full collection: about 2.5%.
Rce1 inhib – yeast Ras-converting enzyme inhibition | calls only | yeast membranes, quenched prenylated peptide cleavage fluorescence | Q03530 | 0.27% of 290,000 active;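 active = fall in fluorescence gain of 50% or more versus controls, with final raw signal at or below 3038400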;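 note: plate controls were neutral control wells for no effect and wells lacking membranes for full effect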
Target sequence (Q03530 whole entry, looked up): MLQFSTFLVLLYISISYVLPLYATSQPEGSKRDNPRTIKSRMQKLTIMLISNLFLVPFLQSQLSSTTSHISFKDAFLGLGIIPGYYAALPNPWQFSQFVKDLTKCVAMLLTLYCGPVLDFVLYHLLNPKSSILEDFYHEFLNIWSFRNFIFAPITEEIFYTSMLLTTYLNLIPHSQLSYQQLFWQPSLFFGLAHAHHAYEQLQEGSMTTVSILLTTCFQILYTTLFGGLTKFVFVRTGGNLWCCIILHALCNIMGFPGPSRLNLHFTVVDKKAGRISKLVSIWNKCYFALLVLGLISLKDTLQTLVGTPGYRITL
T cell HTS – T cell immune modulation candidate | 2C CD8+ T cell-vesicle binding, flow cytometry; hits give low values | response (vesicle binding), % at 7 µM | 0.068% of 330,000 active | AID 2052;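 active = response, share of CD8 T cells binding vesicles, and their 90th percentile fluorescence all below set limits, cut at about 80% in these data, passing the limit was not always enough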;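 note: values below 100% mean blocked vesicle binding to the CD8+ T cells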
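Material: 2C TCR transgenic mouse naive CD8+ T cells, MACS-purified. Also added: QL9-charged Drosophila Ld/ICAM-1/B7-1 vesicles. Timing: binding 1.5 h at 37 °C. Measured by: high-throughput flow cytometry with anti-B7-1 and anti-CD8 staining. Read-out: percent CD8+ FL2 mean versus row control. Controls: Unloaded micro-vesicles (low), QL9 vesicles with 0.7% DMSO (high).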
UCH37 inh – blocks the human deubiquitinase UCH37; Q9Y5K5; purified proteasome/UCH37, Ub-AMC cleavage fluorescence; inhibition, % (test concentration not listed); 0.33% of 330,000 active;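 active = mean inhibition over replicate wells above about 20%, limit read from the data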;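 note: 0% = compound-free wells with enzyme and 100% = wells lacking proteasome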
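system = Proteasome-associated human UCH37 deubiquitinase | amount = 0.15 nM proteasome as dispensed | medium = pH 7.4 Tris-HCl (50 mM) with ovalbumin, ATP-MgCl2, DTT | incubation = 30 min preincubation with enzyme, 25 min cleavage at room temperature | detection = AMC fluorescence 355/460 nm | read-out basis = percent inhibition | controls = no-proteasome and no-compound wells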
MEKK2wt PB1 HTS – raises or lowers MEK5 binding to wildtype human MEKK2 PB1 domain; binding response (% of control), % at 10 µM; 1.1% of 290,000 active; AID 1531; bead flow cytometry, Alexa488-MEK5 binding to MEKK2 WT; actives lie on both sides; in the data active = binding response below about 67% or above about 130%
MEKK3 PB1 HTS – raises or lowers MEK5 binding to the human MEKK3 PB1 domain; bead-based flow cytometry, Alexa488-MEK5 binding to MEKK3; actives lie on both sides; 0 = blocked by unlabeled MEK5, 100 = vehicle; binding response (% of control), % at 10 µM; 1.4% of 290,000 active; AID 1529;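 active = binding response more than 3 SD above or below the average of its plate-row segment, actives on both sides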;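 note: Alexa488 bead fluorescence after subtracting the streptavidin-only scavenger bead signal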
MEKK2 mut-MEK5 – signal of MEK5 binding to mutant human MEKK2 PB1 domain | bead flow cytometry, Alexa488-MEK5 binding to MEKK2 mutant | percent response, % at 10 µM | 0.35% of 290,000 active; in the data active = percent response above about 24%, passing the limit was not always enough
MEKK2wt confirm – raises or lowers MEK5 binding to wildtype human MEKK2, retest; shares compounds with MEKK3 PB1 HTS; bead flow cytometry, Alexa488-MEK5 binding to MEKK2 WT; actives lie on both sides; binding response (% of control), % at 10 µM; 2.4% of 5,900 active; AID 1892; in the data active = binding response below about 16% or above about 210%; inactive = in between
MEKK2mut confirm – signal of MEK5 binding to mutant human MEKK2, retest; shares compounds with MEKK3 PB1 HTS; percent response, % at 10 µM; 2% of 5,900 active; bead flow cytometry, Alexa488-MEK5 binding to MEKK2 mutant; AID 1893; in the data active = percent response mostly above about 71%, no sharp cut-off; inactive = mostly below about 38%;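 note: higher means compound restores mutant binding toward wildtype level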
MEKK3 confirm – confirmation of inhibitors of MEK5 binding to human MEKK3 | shares compounds with MEKK3 PB1 HTS | bead flow cytometry, Alexa488-MEK5 binding to MEKK3; hits give low values | binding response (% of control), % at 10 µM | 1.8% of 5,900 active;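 active = binding response below 72% of control, or above a set upper limit, though filed actives all read lower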;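 note: 100% = DMSO only wells and 0% = binding blocked by excess unlabeled MEK5; lower values mean stronger disruption of MEK5 binding to MEKK3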
The depositor's hits bear a star; i = inactive; / = not tested or not shown; [ ] = remark or other dose.

SMILES	Rce1 inhib	T cell HTS	UCH37 inh	MEKK2wt PB1 HTS	MEKK3 PB1 HTS	MEKK2 mut-MEK5	MEKK2wt confirm	MEKK2mut confirm	MEKK3 confirm
COC(=O)c1ccc(CSc2nc3ccccc3c(=O)n2-c2ccccc2)o1	i	320	-1	96	102	-2	/	/	/
Cc1ccc2nc3c(c(N)c2c1)CCN3c1ccccc1	i	499	-439	93	78	-6	/	/	/
COC(=O)c1[nH]c2cc(OC)ccc2c1N	i	176	-25	30*[inhibitor]	18*[inhibitor]	-43	109	7	102
Cc1ccccc1C=NNC(=O)Cn1cnc([N+](=O)[O-])n1	/	/	1	/	/	/	/	/	/
COc1cccc(C=NNC(=O)c2ccc(=O)n(C)c2)c1O	/	/	6	/	/	/	/	/	/
COc1ccc(-c2noc(CCC(=O)NCC3CCN(Cc4cccc(C)c4)CC3)n2)cc1	i	235	5	143*	116	39*	118	17	101
CC(C)(C)c1ccccc1OCCOCCN1CCCCCC1	i	246	0	164*	106	37	138	17	107
COc1cccc(C=NNc2ncnc3c2[nH]c2ccc(C)cc23)c1OC	/	/	-4	/	/	/	/	/	/
CCOC(=O)C1=C(C)NC(C)=C(C(=O)OC)C1c1cccc([N+](=O)[O-])c1 (stereo not given)	i	364	2	98	93	2	/	/	/
Cc1ccc2c(c1)C1CN(C)CCC1N2C(=O)COc1ccc(N(C)S(=O)(=O)c2cccs2)cc1 (stereo not given)	i	330	1	83	76	-18	/	/	/
CC(=NNC(=O)CSc1nc2ccccc2o1)c1ccc(O)cc1	/	/	2	/	/	/	/	/	/
CCOC(=O)c1c(-c2ccccc2)oc2ccc(OCC(=O)NNC(=O)CCCC(=O)O)cc12	i	214	-449	107	107	0	/	/	/
CCN(CC)S(=O)(=O)c1ccc(C)c(NC(=O)Cn2c(=O)cnc3ccccc32)c1	i	514	-12	107	160*	0	100	0	102
FC(F)(F)c1cc(-c2ccco2)nc(NCc2cccs2)n1	i	154	-7	106	122*	5	93	-2	94
CCCNC(=O)Cc1c(C)oc2ccccc12	i	932	-1	119	130*	32	99	-5	99
C=Cn1cc[n+](CC(=O)C(C)(C)C)c1	i	287	2	107	137*	2	106	10	106
COCC(C)n1c(C)cc(C(=O)COC(=O)CNC(=O)c2ccccc2)c1C (stereo not given)	i	355	1	106	131*	0	102	4	101
CCOC(=O)C1CCCN(Cc2cccs2)C1 (stereo not given)	i	411	1	-3.0*[inhibitor]	1.0*[inhibitor]	-18	104	6	106
Cc1ccc(OC(=O)c2cccnc2)cc1	i	283	0	56*[inhibitor]	57*[inhibitor]	-14	102	-1	106
CC(=NNC(=O)C(c1ccccc1)c1ccccc1)c1ccc(O)cc1	/	/	3	/	/	/	/	/	/
CCOc1ccc(C=NNc2ccccn2)cc1OC	/	/	12	/	/	/	/	/	/
O=C(COc1c(F)c(F)cc(F)c1F)NC(=O)NC1CCCC1	i	632	1	60	56*[inhibitor]	-8	101	5	100
CN1CCc2c(sc3c2c(=O)n(-c2ccc(Cl)cc2)c2nncn32)C1	/	721	3	114	122*	4	95	-4	98
CCOc1cc(CNCC(C)C)cc(Cl)c1OCc1ccccc1	i	224	4	121	110	2	/	/	/
CC(C)COc1ccc(CNC(=S)NN=Cc2ccc([N+](=O)[O-])cc2)cc1	/	/	5	/	/	/	/	/	/
Cc1ccc(Cl)cc1N1CCN(C(=O)CSc2ccsc2[N+](=O)[O-])CC1	i	234	3	102	133*	0	94	-7	95
c1csc(-c2nc(NCC3CCCO3)c3ccccc3n2)c1 (stereo not given)	i	196	-1	100	99	-1	/	/	/

Compound activity from PubChem BioAssay.
